Test results reported in ChEMBL document CHEMBL4270594, “Design, synthesis and pharmacological evaluation of new 3-(1H-benzimidazol-2-yl)quinolin-2(1H)-one derivatives as potential antitumor agents” (Eur J Med Chem, 2018).
Active and inactive are the calls of the source. No cut-off for these calls is given here.

Tests used:
HepG2 [1] = assay: Cell cycle arrest in human HepG2 cells transfected with p53 siRNA assessed as accumulation at G2-phase after 48 hrs by propidium iodide staining based flow cytometry (reference value: 21.72 to 23.39%); assay type: functional
Mus musculus [2] = assay: Toxicity in Kunming mouse assessed as signs of peritonitis or damage to kidney at 50 mg/kg/day, ip for 14 consecutive days by microscopic method; assay type: organism-based; conditions: in vivo
How it was run: (§1)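 Kunming mice given 50 mg/kg/day ip in 5% v/v DMSO/saline for 14 days; kidney, heart and liver harvested, sectioned for pathology slices and examined microscopically for peritonitis or organ damage versus control mice.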

HepG2 [3] = assay: Cell cycle arrest in human HepG2 cells transfected with p53 siRNA assessed as accumulation at S-phase after 48 hrs by propidium iodide staining based flow cytometry (reference value: 20.37 to 22.8%); assay type: functional
HepG2 [4] = assay: Induction of apoptosis in human HepG2 cells transfected with p53 siRNA assessed as live cells after 24 hrs by Annexin V-FITC/ propidium iodide staining based flow cytometry (reference value: 69.9 to 70.3%); assay type: functional
Mus musculus [5] = assay: Toxicity in Kunming mouse assessed as signs of peritonitis or damage to liver at 50 mg/kg/day, ip for 14 consecutive days by microscopic method; assay type: organism-based; conditions: in vivo; how it was run: as §1
HepG2 [6] = assay: Induction of apoptosis in human HepG2 cells transfected with p53 siRNA assessed as necrotic apoptotic cells after 24 hrs by Annexin V-FITC/ propidium iodide staining based flow cytometry (reference value: 15.6 to 15.7%); assay type: functional
SK-OV-3 = assay: Cytotoxicity against human SKOV3 cells after 48 hrs by MTT assay; assay type: functional, cell-based; conditions: SK-OV-3, 48 h
How it was run: (§2)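 MTT cytotoxicity assay run against HepG2 and BEL-7404 liver cancer, SK-OV-3 ovarian, NCI-H460 large-cell lung cancer and HL-7702 normal liver cells. 5-fluorouracil and cisplatin served as positive controls. IC50 is given as mean ± SD of three repeat experiments.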

Mus musculus [7] = assay: Effect on caspase-3 protein expression in tumor tissues of Balb/c nude mouse xenografted with human NCI-H460 cells at 25 to 50 mg/kg, ip bid for 13 days measured on day 14 by Western blot analysis; assay type: functional, organism-based
L02 = assay: Cytotoxicity against human HL-7702 cells after 48 hrs by MTT assay; assay type: cell-based; conditions: L02, 48 h; how it was run: as §2
Mus musculus [8] = assay: Toxicity in Balb/c nude mouse xenografted with human NCI-H460 cells assessed as change in body weight at 25 to 50 mg/kg, ip bid for 13 days; assay type: organism-based; conditions: in vivo, 312 h
How it was run: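 SPF BALB/c nude mice bearing NCI-H460 xenografts, randomized and given 25 or 50 mg/kg in 5% DMSO/saline vehicle, with cisplatin 2 mg/kg as positive control; body weight tracked over the 13-day treatment; n = 6.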

NCI-H460 [9] = assay: Antitumor activity against human NCI-H460 cells xenografted in Balb/c nude mouse assessed as tumor growth inhibition at 25 mg/kg, ip bid for 13 days measured on day 14 post last dose relative to control; assay type: functional; conditions: read-out: TGI
How it was run: (§3)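 SPF BALB/c nude mice carrying NCI-H460 xenografts were randomly grouped and given 25 or 50 mg/kg. Vehicle (5% DMSO in saline, v/v) and cisplatin 2 mg/kg were the controls, n = 6 per group. Tumour volume was followed to give the relative tumour increment rate (T/C, %). Tumours were harvested and weighed on day 14 to give the weight inhibitory rate.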

Mus musculus [10] = assay: Upregulation of caspase-9 protein expression in tumor tissues of Balb/c nude mouse xenografted with human NCI-H460 cells at 25 to 50 mg/kg, ip bid for 13 days measured on day 14 by Western blot analysis; assay type: functional, organism-based
How it was run: (§4)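 Tumors from NCI-H460 xenografted BALB/c nude mice (25 or 50 mg/kg, vehicle 5% DMSO in saline) collected at day 14; protein levels in tumor tissue determined by western blot versus vehicle control.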

NCI-H460 [11] = assay: Antitumor activity against human NCI-H460 cells xenografted in Balb/c nude mouse assessed as tumor growth inhibition at 50 mg/kg, ip bid for 13 days measured on day 14 post last dose relative to control; assay type: functional; conditions: read-out: TGI; how it was run: as §3
NCI-H460 [12] = assay: Antitumor activity against human NCI-H460 cells xenografted in Balb/c nude mouse assessed as relative tumor volume increment rate at 50 mg/kg, ip bid for 13 days measured on day 14 post last dose relative to control; assay type: functional; how it was run: as §3
HepG2 [13] = assay: Cell cycle arrest in human HepG2 cells transfected with p53 siRNA assessed as accumulation at G1-phase after 48 hrs by propidium iodide staining based flow cytometry (reference value: 55.48 to 56.24%); assay type: functional
HepG2 [14] = assay: Induction of apoptosis in human HepG2 cells transfected with p53 siRNA assessed as early apoptotic cells after 24 hrs by Annexin V-FITC/ propidium iodide staining based flow cytometry (reference value: 5.99 to 6.01%); assay type: functional
Mus musculus [15] = assay: Toxicity in Kunming mouse assessed as signs of peritonitis or damage to heart at 50 mg/kg/day, ip for 14 consecutive days by microscopic method; assay type: organism-based; conditions: in vivo; how it was run: as §1
BEL-7404 tumor cell line [16] = assay: Cytotoxicity against human Bel7404 cells after 48 hrs by MTT assay; assay type: functional, cell-based; conditions: BEL-7404, 48 h; how it was run: as §2
Mus musculus [17] = assay: Toxicity in Kunming mouse assessed as change in body weight at 50 mg/kg/day, ip for 14 consecutive days measured daily during compound dosing; assay type: organism-based; conditions: in vivo
How it was run: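 Kunming mice dosed intraperitoneally at 50 mg/kg per day for 14 consecutive days, compound dissolved in 5% v/v DMSO/saline; body weight recorded daily as a systemic toxicity parameter against a control group; six mice per group.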

NCI-H460 [18] = assay: Antitumor activity against human NCI-H460 cells xenografted in Balb/c nude mouse assessed as relative tumor volume increment rate at 25 mg/kg, ip bid for 13 days measured on day 14 post last dose relative to control; assay type: functional; how it was run: as §3
NCI-H460 [19] = assay: Cytotoxicity against human NCI-H460 cells after 48 hrs by MTT assay; assay type: functional, cell-based; conditions: NCI-H460, 48 h; how it was run: as §2
NCI-H460 [20] = assay: Antitumor activity against human NCI-H460 cells xenografted in Balb/c nude mouse assessed as induction of necrosis at 25 to 50 mg/kg, ip bid for 13 days measured on day 14 post last dose by hematoxylin and eosin staining based microscopic method; assay type: functional, organism-based
Mus musculus [21] = assay: Downregulation of Bcl2 protein expression in tumor tissues of Balb/c nude mouse xenografted with human NCI-H460 cells at 25 to 50 mg/kg, ip bid for 13 days measured on day 14 by Western blot analysis; assay type: functional, organism-based
Mus musculus [22] = assay: Upregulation of cytochrome-c expression in tumor tissues of Balb/c nude mouse xenografted with human NCI-H460 cells at 25 to 50 mg/kg, ip bid for 13 days measured on day 14 by Western blot analysis; assay type: functional, organism-based; how it was run: as §4
HepG2 [23] = assay: Induction of apoptosis in human HepG2 cells transfected with p53 siRNA assessed as late apoptotic cells after 24 hrs by Annexin V-FITC/ propidium iodide staining based flow cytometry (reference value: 7.99 to 8.6%); assay type: functional
BEL-7404 tumor cell line [24] = assay: Cell cycle arrest in human Bel7404 cells assessed as accumulation at S-phase at 9 uM after 48 hrs by propidium iodide staining based flow cytometry (reference value: 22%); assay type: functional
HepG2 [25] = assay: Cytotoxicity against human HepG2 cells after 48 hrs by MTT assay; assay type: functional, cell-based; conditions: HepG2, 48 h; how it was run: as §2
HepG2 [26] = assay: Induction of apoptosis in human HepG2 cells assessed as live cells at 8 uM after 24 hrs by Annexin V-FITC/ propidium iodide staining based flow cytometry (reference value: 91.31%); assay type: functional

Structure (SMILES) | Activity (HepG2 [1]) | Activity (Mus musculus [2]) | Activity (HepG2 [3]) | Activity (HepG2 [4]) | Activity (Mus musculus [5]) | Activity (HepG2 [6]) | IC50 (SK-OV-3) | Activity (Mus musculus [7]) | IC50 (L02) | Activity (Mus musculus [8]) | inhibition in vivo at 25 mg/kg (NCI-H460 [9]) | Activity (Mus musculus [10]) | inhibition in vivo at 50 mg/kg (NCI-H460 [11]) | T/C (NCI-H460 [12]) | Activity (HepG2 [13]) | Activity (HepG2 [14]) | Activity (Mus musculus [15]) | IC50 (BEL-7404 tumor cell line [16]) | Activity (Mus musculus [17]) | T/C (NCI-H460 [18]) | also measured
O=c1[nH]c2cc3c(cc2cc1-c1nc2cc(Cl)ccc2[nH]1)OCO3 | 18.96% | Non-Toxic | 6.86% | 74.6% | Non-Toxic | 6.29% | 24.7 µM | inactive | > 100 µM | Non-Toxic | 46.2% | Active | 55.1% | 38.1% | 74.18% | 11.2% | Non-Toxic | 9.06 µM | Non-Toxic | 48.8% | IC50 (NCI-H460 [19]): 30.4 µM; Activity (NCI-H460 [20]): Active; Activity (Mus musculus [21]): Active; Activity (Mus musculus [22]): Active; Activity (HepG2 [23]): 7.96%; Activity (BEL-7404 tumor cell line [24]): 23.66%; IC50 (HepG2 [25]): 10.6 µM
O=c1[nH]c2ccccc2cc1-c1nc2cc(Cl)ccc2[nH]1 | 32.3% | Non-Toxic | 20.84% | 74.8% | Non-Toxic | 6.08% | 10.5 µM | inactive | > 100 µM | Non-Toxic | 51.9% | Active | 66.9% | 30.7% | 46.86% | 11.5% | Non-Toxic | 16.5 µM | Non-Toxic | 40.6% | Activity (HepG2 [26]): 53.37%; IC50 (NCI-H460 [19]): 14.7 µM; Activity (NCI-H460 [20]): Active; Activity (Mus musculus [21]): Active; Activity (Mus musculus [22]): Active; Activity (HepG2 [23]): 7.62%; IC50 (HepG2 [25]): 8.45 µM
